From ChEMBL document CHEMBL4477207, “Discovery of Novel 3-Quinoline Carboxamides as Potent, Selective, and Orally Bioavailable Inhibitors of Ataxia Telangiectasia Mutated (ATM) Kinase” (J Med Chem, 2016) come the findings set out here.

In brackets after ≈: the same amount, converted by molar mass.
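Wherever logD is given: determined by the shake flask method.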

Test system in one data set: not listed separately
As to the kind of experiment: Volume of distribution at steady state in Han Wistar rat at 2 mg/kg, iv or 5 mg/kg, po. Format: ADME, organism-based. The following applies: in vivo, read-out: Vdss.
Consider `COCc1ccc(-c2ccc3ncc(C(N)=O)c(N[C@@H](C)C4CCOCC4)c3c2)cn1`, for which the Vd turned out to be 1.1 L/kg.

Test system in another data set: not listed separately
As to the kind of experiment: Clearance in Han Wistar rat at 2 mg/kg, iv or 5 mg/kg, po. Format: ADME, organism-based. The following applies: in vivo.
As to `COCc1ccc(-c2ccc3ncc(C(N)=O)c(N[C@@H](C)C4CCOCC4)c3c2)cn1`, the clearance stood at 18 mL/min/kg.

Test system in a further data set: not listed separately
The experiment in a line: Clearance in dog at 1.7 mg/kg, iv or 4.2 mg/kg, po. Particulars: in vivo. Format: ADME, organism-based, Canis lupus familiaris.
In the case of `COCc1ccc(-c2ccc3ncc(C(N)=O)c(N[C@@H](C)C4CCOCC4)c3c2)cn1`, the clearance was determined as 50 mL/min/kg.

A further data set deals with T1, Serine-protein kinase ATM (Homo sapiens, UniProt Q13315). The experiment in a line: Inhibition of ATM (unknown origin) using p53 as substrate incubated for 30 mins followed by substrate addition measured after 2 hrs in presence of ATP by HTRF method.
T1 sequence (Q13315 whole entry): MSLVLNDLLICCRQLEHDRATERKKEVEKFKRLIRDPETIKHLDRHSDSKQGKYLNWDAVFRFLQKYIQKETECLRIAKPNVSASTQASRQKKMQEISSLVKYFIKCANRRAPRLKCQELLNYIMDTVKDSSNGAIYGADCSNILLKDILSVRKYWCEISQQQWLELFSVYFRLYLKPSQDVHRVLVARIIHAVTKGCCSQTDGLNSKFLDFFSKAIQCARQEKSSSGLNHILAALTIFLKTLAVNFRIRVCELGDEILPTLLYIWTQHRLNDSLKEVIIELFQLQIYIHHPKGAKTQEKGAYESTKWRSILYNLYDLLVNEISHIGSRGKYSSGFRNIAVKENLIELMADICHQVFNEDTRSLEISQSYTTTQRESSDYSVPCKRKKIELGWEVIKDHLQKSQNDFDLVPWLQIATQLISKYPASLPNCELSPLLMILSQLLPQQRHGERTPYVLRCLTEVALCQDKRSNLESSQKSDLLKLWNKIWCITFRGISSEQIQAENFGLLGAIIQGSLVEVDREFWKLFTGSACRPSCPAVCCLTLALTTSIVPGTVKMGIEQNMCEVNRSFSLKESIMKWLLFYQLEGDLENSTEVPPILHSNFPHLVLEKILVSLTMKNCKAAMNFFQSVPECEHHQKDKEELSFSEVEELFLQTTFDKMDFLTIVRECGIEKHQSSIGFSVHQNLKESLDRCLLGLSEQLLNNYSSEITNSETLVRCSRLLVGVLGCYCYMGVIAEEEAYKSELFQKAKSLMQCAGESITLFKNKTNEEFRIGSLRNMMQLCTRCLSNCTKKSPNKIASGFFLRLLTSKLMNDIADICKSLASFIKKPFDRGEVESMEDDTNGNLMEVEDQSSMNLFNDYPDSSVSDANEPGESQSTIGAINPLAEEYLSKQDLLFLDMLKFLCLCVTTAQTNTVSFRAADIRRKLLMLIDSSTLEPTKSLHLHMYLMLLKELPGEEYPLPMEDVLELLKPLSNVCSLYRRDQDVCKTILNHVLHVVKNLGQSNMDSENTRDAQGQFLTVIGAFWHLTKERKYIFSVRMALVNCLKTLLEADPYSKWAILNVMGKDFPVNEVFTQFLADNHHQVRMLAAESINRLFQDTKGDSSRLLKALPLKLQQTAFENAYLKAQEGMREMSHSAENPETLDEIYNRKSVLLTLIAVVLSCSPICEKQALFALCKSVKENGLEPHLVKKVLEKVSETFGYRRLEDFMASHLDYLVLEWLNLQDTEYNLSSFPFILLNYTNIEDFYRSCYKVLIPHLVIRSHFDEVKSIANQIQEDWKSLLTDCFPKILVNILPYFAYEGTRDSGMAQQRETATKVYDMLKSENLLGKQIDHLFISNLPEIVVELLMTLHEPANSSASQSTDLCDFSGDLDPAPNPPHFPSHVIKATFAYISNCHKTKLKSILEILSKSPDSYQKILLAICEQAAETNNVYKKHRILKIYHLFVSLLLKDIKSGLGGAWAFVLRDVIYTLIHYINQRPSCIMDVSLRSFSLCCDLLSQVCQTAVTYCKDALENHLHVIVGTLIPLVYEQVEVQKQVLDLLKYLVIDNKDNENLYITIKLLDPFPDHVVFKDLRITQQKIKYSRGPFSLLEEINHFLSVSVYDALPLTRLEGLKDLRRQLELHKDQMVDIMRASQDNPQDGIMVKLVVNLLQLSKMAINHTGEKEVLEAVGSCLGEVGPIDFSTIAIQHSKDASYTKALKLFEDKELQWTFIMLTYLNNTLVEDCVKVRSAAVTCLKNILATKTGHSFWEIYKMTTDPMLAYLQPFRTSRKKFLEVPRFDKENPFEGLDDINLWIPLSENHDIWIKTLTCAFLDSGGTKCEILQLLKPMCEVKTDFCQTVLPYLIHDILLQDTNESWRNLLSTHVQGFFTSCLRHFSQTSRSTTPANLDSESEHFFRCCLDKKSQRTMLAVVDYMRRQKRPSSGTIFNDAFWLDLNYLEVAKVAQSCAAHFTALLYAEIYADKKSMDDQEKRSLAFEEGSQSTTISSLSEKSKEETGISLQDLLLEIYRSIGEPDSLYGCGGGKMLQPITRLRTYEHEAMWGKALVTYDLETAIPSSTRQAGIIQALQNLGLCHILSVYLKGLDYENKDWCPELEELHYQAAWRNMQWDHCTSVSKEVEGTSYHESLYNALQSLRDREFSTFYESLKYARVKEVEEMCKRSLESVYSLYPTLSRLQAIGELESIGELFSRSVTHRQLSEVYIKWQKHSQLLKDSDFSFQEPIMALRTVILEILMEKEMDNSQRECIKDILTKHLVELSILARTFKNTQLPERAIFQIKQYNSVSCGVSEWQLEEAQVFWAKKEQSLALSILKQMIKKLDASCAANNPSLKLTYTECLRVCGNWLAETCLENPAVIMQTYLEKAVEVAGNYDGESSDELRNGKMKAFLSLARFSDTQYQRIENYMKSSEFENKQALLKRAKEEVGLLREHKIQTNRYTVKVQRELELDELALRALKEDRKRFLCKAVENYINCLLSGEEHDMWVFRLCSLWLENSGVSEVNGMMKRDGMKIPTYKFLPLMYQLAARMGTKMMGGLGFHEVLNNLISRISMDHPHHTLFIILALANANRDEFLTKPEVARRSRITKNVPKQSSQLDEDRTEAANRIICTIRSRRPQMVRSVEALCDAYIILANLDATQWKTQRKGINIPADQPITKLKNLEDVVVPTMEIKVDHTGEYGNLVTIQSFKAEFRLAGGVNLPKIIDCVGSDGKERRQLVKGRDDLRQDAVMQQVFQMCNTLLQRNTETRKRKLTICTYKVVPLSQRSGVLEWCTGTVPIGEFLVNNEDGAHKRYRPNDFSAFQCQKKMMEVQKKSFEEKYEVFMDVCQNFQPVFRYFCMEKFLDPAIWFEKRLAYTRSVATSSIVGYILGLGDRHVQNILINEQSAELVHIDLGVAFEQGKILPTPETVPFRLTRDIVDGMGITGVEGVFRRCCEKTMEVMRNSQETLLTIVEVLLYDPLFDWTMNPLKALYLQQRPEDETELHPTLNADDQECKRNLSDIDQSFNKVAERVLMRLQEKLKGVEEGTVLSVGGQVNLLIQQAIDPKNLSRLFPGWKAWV
Details: not given
(In general: TR-FRET usually uses a lanthanide donor and a delayed reading to cut background.)
For orientation: IC50 means the point on the concentration scale where inhibition reaches its midpoint. On to `C[C@@H](Nc1c(C(N)=O)cnc2ccc(C#N)cc12)c1ccc(Cl)cc1`, for which the IC50 was 49 nM.

The target in a further data set is T1, Serine-protein kinase ATM. As to the kind of experiment: Inhibition of ATM phosphorylation at Ser-1981 residue in human HT-29 cells incubated for 1 hr followed by X-ray irradiation by Hoechst staining based fluorescence plate reader analysis. Format: cell-based.
Details: not given
Compound `C[C@@H](Nc1c(C(N)=O)cnc2ccc(C#N)cc12)c1ccc(Cl)cc1` yielded an IC50 of 14400 nM.

For the next data set, the target named is Serine/threonine-protein kinase ATR (Homo sapiens, UniProt Q13535). As to the kind of experiment: Inhibition of ATR in human HT-29 cells assessed as reduction in Chk1 phosphorylation at Ser-345 residue after 60 mins in presence of 4-nitroquinoline-1-oxide by Hoechst 33258 staining based plate reader analysis.
Details: not given
Format: cell-based.
Regarding `C[C@@H](Nc1c(C(N)=O)cnc2ccc(C#N)cc12)c1ccc(Cl)cc1`, the IC50 turned out to be 4700 nM.

Test system in a further data set: not listed separately
The experiment in a line: Thermodynamic solubility of the compound in 0.1M aqueous phosphate buffer at pH 7.4 after 24 hrs by LC-UV analysis. Format: physicochemical. The following applies: read-out: Therm_solubility. The gist of the method:
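Solid samples equilibrated in 0.1 M aqueous phosphate buffer, pH 7.4, for 24 h at 25 °C.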
For `COCc1ccc(-c2ccc3ncc(C(N)=O)c(N[C@@H](C)C4CCOCC4)c3c2)cn1`, the solubility thermodynamic at 24 h came out at 590 µM (≈ 248 µg/mL).

Test system in the next data set: not listed separately
The experiment in a line: Intrinsic clearance in human hepatocytes assessed per million cells. Format: ADME, cell-based, Hepatocyte. Particulars: read-out: CLH. The gist of the method:
(§1)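 Intrinsic clearance measured in hepatocytes of each species, reported as µL/min/10⁶ cells.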
As to `COCc1ccc(-c2ccc3ncc(C(N)=O)c(N[C@@H](C)C4CCOCC4)c3c2)cn1`, the hepatocyte CLint is under 2.6 µL/min/1e6 cells.

Test system in the next data set: not listed separately
The experiment in a line: Intrinsic clearance in mouse hepatocytes assessed per million cells. Format: ADME, cell-based, Hepatocyte. The following applies: read-out: CLH. The gist of the method: as §1
In the case of `COCc1ccc(-c2ccc3ncc(C(N)=O)c(N[C@@H](C)C4CCOCC4)c3c2)cn1`, the hepatocyte CLint was found to be 18 µL/min/1e6 cells.

Test system in another data set: not listed separately
As to the kind of experiment: Intrinsic clearance in rat hepatocytes assessed per million cells. Format: ADME, cell-based, Hepatocyte. Particulars: read-out: CLH. A digest of the protocol:
as §1
Regarding `COCc1ccc(-c2ccc3ncc(C(N)=O)c(N[C@@H](C)C4CCOCC4)c3c2)cn1`, the hepatocyte CLint was under 5.3 µL/min/1e6 cells.

Test system in another data set: not listed separately
The experiment in a line: Intrinsic clearance in dog hepatocytes assessed per million cells. Format: ADME, cell-based, Canis lupus familiaris, Hepatocyte. Particulars: read-out: CLH. The gist of the method: as §1
Turning to `COCc1ccc(-c2ccc3ncc(C(N)=O)c(N[C@@H](C)C4CCOCC4)c3c2)cn1`, the hepatocyte CLint came to 11 µL/min/1e6 cells.

Test system in the next data set: not listed separately
As to the kind of experiment: Volume of distribution at steady state in dog at 1.7 mg/kg, iv or 4.2 mg/kg, po. Format: ADME, organism-based, Canis lupus familiaris. Particulars: in vivo, read-out: Vdss.
With `COCc1ccc(-c2ccc3ncc(C(N)=O)c(N[C@@H](C)C4CCOCC4)c3c2)cn1`, the Vd came to 2.6 L/kg.

Test system in another data set: not listed separately
As to the kind of experiment: Oral bioavailability in Han Wistar rat at 5 mg/kg. Format: ADME, organism-based. Particulars: in vivo.
One may read the bioavailability as dose-corrected exposure relative to a reference, in per cent. Higher therefore signals good availability. In turn, `COCc1ccc(-c2ccc3ncc(C(N)=O)c(N[C@@H](C)C4CCOCC4)c3c2)cn1` had a bioavailability of 46%.

Test system in the next data set: not listed separately
As to the kind of experiment: Oral bioavailability in dog at 4.2 mg/kg. Format: ADME, organism-based, Canis lupus familiaris. Particulars: in vivo.
Compound `COCc1ccc(-c2ccc3ncc(C(N)=O)c(N[C@@H](C)C4CCOCC4)c3c2)cn1` displayed a bioavailability of 31%.

Test system in the next data set: not listed separately
The experiment in a line: AUC (0 to 24 hrs) in nude mouse at 50 mg/kg, po. Format: ADME, organism-based. Also on record: dose 50 mg/kg, time < 24 hr, route oral. Particulars: in vivo. The gist of the method:
(§2)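 Nude mice, single oral dose of 50 mg/kg. Vehicle was either a propylene glycol aqueous solution or 10% DMSO:90% captisol solution.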
By AUC(0-t) is commonly meant the area under the concentration-time curve up to a stated or last time point. For the compound `COCc1ccc(-c2ccc3ncc(C(N)=O)c(N[C@@H](C)C4CCOCC4)c3c2)cn1`, the area under the curve AUC(0-t) at 24 h came out at 40 µM·h.

For a further data set, the target named is Serine/threonine-protein kinase mTOR (Homo sapiens, UniProt P42345). The experiment in a line: Inhibition of C-terminal FLAG-tagged recombinant mTOR (1362 to 2549 residues) (unknown origin) using Biotin-Ahx-Lys-Lys-Ala-Asn-Gln-Val-Phe-Leu-Gly-Phe-Thr-Tyr-Val-Ala-Pro-Ser-Val-Leu-Glu-Ser-Val-Lys-Glu-NH2 as substrate after 90 mins by AlphaScreen assay.
Details: not given
(Alpha assays give light when donor and acceptor beads are brought close together.)
Turning to `C[C@@H](Nc1c(C(N)=O)cnc2ccc(C#N)cc12)c1ccc(Cl)cc1`, the IC50 is 846 nM.

For another data set, the target named is DNA-dependent protein kinase catalytic subunit (Homo sapiens, UniProt P78527). The experiment in a line: Inhibition of DNAPK (unknown origin) using p53-based peptide substrate preincubated for 5 min prior to ATP addition.
Details: not given
On to `C[C@@H](Nc1c(C(N)=O)cnc2ccc(C#N)cc12)c1ccc(Cl)cc1`, for which the IC50 is 109 nM.

A further data set deals with Phosphatidylinositol 4,5-bisphosphate 3-kinase catalytic subunit alpha isoform (Homo sapiens, UniProt P42336). As to the kind of experiment: Inhibition of human recombinant PI3Kalpha using PIP2/ATP as substrate incubated for 20 mins followed by substrate addition by Kinase Glo reagent based luminescence assay.
Details: not given
For orientation: Kinase-Glo reads ATP consumption through a luciferase reaction.
With `C[C@@H](Nc1c(C(N)=O)cnc2ccc(C#N)cc12)c1ccc(Cl)cc1`, the IC50 is 36 nM.

In a further data set the target is Phosphatidylinositol 4,5-bisphosphate 3-kinase catalytic subunit beta isoform (Homo sapiens, UniProt P42338). As to the kind of experiment: Inhibition of human recombinant PI3Kbeta using PIP2/ATP as substrate incubated for 20 mins followed by substrate addition by Kinase Glo reagent based luminescence assay.
Chain of Phosphatidylinositol 4,5-bisphosphate 3-kinase catalytic subunit beta isoform (P42338 whole entry, canonical isoform): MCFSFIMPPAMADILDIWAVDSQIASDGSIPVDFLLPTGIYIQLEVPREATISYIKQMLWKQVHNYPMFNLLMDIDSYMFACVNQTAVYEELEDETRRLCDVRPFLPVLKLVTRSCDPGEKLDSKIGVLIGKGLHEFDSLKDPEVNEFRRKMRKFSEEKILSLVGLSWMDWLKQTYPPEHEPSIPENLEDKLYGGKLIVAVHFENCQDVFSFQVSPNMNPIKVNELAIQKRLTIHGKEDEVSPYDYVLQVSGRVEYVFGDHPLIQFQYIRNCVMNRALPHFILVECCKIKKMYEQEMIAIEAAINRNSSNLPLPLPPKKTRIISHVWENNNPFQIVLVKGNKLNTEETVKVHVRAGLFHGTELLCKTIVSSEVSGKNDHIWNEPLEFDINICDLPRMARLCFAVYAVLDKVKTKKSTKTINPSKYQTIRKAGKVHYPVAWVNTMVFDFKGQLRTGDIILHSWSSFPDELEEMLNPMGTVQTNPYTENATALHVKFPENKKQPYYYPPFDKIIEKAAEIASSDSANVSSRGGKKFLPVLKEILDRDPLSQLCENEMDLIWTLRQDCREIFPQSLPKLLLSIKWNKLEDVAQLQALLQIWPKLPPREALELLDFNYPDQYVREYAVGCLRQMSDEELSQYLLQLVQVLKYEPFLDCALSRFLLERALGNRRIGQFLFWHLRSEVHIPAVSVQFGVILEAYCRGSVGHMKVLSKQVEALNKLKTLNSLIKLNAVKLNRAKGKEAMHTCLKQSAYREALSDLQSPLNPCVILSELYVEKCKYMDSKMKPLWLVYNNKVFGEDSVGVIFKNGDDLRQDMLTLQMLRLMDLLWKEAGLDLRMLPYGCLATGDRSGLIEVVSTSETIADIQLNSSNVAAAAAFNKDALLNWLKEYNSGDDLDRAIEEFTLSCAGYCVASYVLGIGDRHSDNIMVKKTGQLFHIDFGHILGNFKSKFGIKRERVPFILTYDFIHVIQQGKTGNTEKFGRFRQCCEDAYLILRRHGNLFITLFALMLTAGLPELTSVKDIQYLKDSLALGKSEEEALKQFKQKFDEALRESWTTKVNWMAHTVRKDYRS
Details: not given
For the compound `C[C@@H](Nc1c(C(N)=O)cnc2ccc(C#N)cc12)c1ccc(Cl)cc1`, the IC50 is 139 nM.

Another data set concerns the target Phosphatidylinositol 4,5-bisphosphate 3-kinase catalytic subunit gamma isoform (Homo sapiens, UniProt P48736). As to the kind of experiment: Inhibition of human recombinant PI3Kgamma using PIP2/ATP as substrate incubated for 20 mins followed by substrate addition by Kinase Glo reagent based luminescence assay.
Details: not given
With `C[C@@H](Nc1c(C(N)=O)cnc2ccc(C#N)cc12)c1ccc(Cl)cc1`, the IC50 amounted to 204 nM.

A further data set has as its system Mus musculus. The experiment in a line: Time duration during which free plasma concentration stays above in-vitro ATM IC50 level in nude mouse at 50 mg/kg, po. Format: ADME, organism-based. Particulars: in vivo. The gist of the method: as §2
As for `COCc1ccc(-c2ccc3ncc(C(N)=O)c(N[C@@H](C)C4CCOCC4)c3c2)cn1`, the Time amounted to 10 h.

Test system in another data set: not listed separately
The experiment in a line: Cmax in nude mouse at 50 mg/kg, po. Format: ADME, organism-based. The arrangement: dose 50 mg/kg, route oral. The following applies: in vivo. The gist of the method:
as §2
What is called Cmax is the peak of the concentration-time curve. `COCc1ccc(-c2ccc3ncc(C(N)=O)c(N[C@@H](C)C4CCOCC4)c3c2)cn1` registered a Cmax of 6 µM.

Test system in another data set: not listed separately
As to the kind of experiment: in vitro. Particulars: human, hepatocytes.
As for `COCc1ccc(-c2ccc3ncc(C(N)=O)c(N[C@@H](C)C4CCOCC4)c3c2)cn1`, the hepatocyte CLint at 1.5 h is under 2.6 µL/min/1e6 cells.

Take `C[C@@H](Nc1c(C(N)=O)cnc2ccc(C#N)cc12)c1ccc(Cl)cc1`: the hepatocyte CLint at 1.5 h is 10 µL/min/1e6 cells.

Test system in another data set: not listed separately
The experiment in a line: in vitro. Particulars: rat, hepatocytes.
In turn, `COCc1ccc(-c2ccc3ncc(C(N)=O)c(N[C@@H](C)C4CCOCC4)c3c2)cn1` displayed a hepatocyte CLint at 1.5 h of under 5.3 µL/min/1e6 cells.

`C[C@@H](Nc1c(C(N)=O)cnc2ccc(C#N)cc12)c1ccc(Cl)cc1` returned a hepatocyte CLint at 1.5 h of 41 µL/min/1e6 cells.

Test system in a further data set: not listed separately
As to the kind of experiment: physchem. Particulars: octanol/buffer, pH 7.4.
The term logD denotes lipophilicity at a set pH, counting ionised and neutral species. Higher therefore signals a more lipophilic compound. `COCc1ccc(-c2ccc3ncc(C(N)=O)c(N[C@@H](C)C4CCOCC4)c3c2)cn1` showed a logD of 2.5.

On to `C[C@@H](Nc1c(C(N)=O)cnc2ccc(C#N)cc12)c1ccc(Cl)cc1`, for which the log distribution coefficient (logD) came out at 3.5.
